Holding throughout (assay): spectral perturbation titration
Holding throughout (type): binding

Experiment [1] has as its target T1, nitrate reductase (NarB) (Synechococcus elongatus, UniProt P39458).
T1 sequence (P39458 15-729): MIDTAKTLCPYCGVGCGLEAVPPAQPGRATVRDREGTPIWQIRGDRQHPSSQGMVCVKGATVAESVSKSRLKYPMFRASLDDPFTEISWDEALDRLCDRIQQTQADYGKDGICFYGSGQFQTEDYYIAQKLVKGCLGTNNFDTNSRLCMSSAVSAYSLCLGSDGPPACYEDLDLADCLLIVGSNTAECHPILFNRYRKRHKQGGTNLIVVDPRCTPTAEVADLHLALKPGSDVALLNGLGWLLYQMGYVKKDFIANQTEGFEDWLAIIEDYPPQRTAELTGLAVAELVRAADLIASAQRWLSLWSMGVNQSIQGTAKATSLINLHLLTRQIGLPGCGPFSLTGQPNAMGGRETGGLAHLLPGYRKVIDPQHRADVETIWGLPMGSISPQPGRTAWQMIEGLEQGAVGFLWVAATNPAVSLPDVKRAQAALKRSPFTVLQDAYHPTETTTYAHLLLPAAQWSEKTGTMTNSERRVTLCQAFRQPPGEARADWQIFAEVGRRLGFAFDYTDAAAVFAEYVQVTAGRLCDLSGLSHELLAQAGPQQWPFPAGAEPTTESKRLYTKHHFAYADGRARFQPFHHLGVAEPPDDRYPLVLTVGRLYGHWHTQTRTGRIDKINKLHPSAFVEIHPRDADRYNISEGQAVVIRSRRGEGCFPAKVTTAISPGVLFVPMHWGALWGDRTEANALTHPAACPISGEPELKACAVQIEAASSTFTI
The method, boiled down:
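Recombinant wild-type Synechococcus sp. PCC 7942 NarB had its first 14 residues deleted and a C-terminal His6 tag. It was expressed in E. coli DH5a with 100 μM molybdate and purified by Co affinity, DEAE and gel filtration. Oxidized enzyme was titrated with ferredoxin (read at 420 minus 600 nm) or nitrate (read at 400 minus 470 nm; change at saturating nitrate taken as 100% complex). Kd came from a single binding isotherm fit.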

The target in experiment [2] is T2, nitrate reductase (NarB) (Synechococcus elongatus, UniProt P39458, K144Q).
T2 sequence (P39458 15-729 K144Q): T1 sequence (P39458 15-729) with K130Q
In a few lines:
(§1)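 Single-residue NarB variants were made by site-directed mutagenesis and expressed and purified as for wild type (His6, Co affinity, DEAE, gel filtration). Complex formation with ferredoxin or nitrate was followed by difference absorbance at variant-specific wavelength pairs chosen for signal:noise. The change at saturating nitrate was taken as 100% complex. Kd came from fitting perturbation magnitude against ligand concentration to a single binding isotherm.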

The target of experiment [3] is T3, nitrate reductase (NarB) (Synechococcus elongatus, UniProt P39458, K72Q).
T3 sequence (P39458 15-729 K72Q): T1 sequence (P39458 15-729) with K58Q
The method, boiled down:
as §1

Each structure is given as a SMILES string. Positions count from the first letter of the chain named.

As usually defined, the Kd is a measure of binding affinity in units of concentration. Consider `O=[N+]([O-])O` [nitrate], for which the figures for the equilibrium dissociation constant (Kd) in experiment [1], in experiment [2] and in experiment [3] were 1000 ± 300 nM, 19 ± 6.8 µM and 8 ± 2.3 µM, respectively.

(Values after paper PMC3741069 (Biochemistry, 2013).)
